Most compounds without a hit are left out; they make up all but 5.2% or so of the library.
AP complement: orthogonal test for alternative complement pathway inhibitors; 62,000 tested, 0.08% active; inhibition, % at 5 µM; Human serum alternative complement pathway, LPS-coated ELISA, C3 deposition; tested in compound mixtures; AID 1235;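 active = inhibition above 30% in each of the two pooled mixtures holding the compound, so the lower value exceeds 30%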;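 note: 0% = serum in Mg-EGTA without compound and 100% = EDTA serum blank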
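Medium: diluted human serum in Mg2+-EGTA GVB++. Assay system: human serum complement alternative pathway, C3 deposition onto LPS. Also added: Plate-bound LPS. Technique: Anti-C3 ELISA, OD 450 nm. Measure: percent inhibition. Incubation: 1 h at 37 °C. Dosing: 5 µM each compound, pools of ten, 50 µM per pool.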
Ecoli tolC: E. coli tolC mutant growth inhibition; growth inhibition, % at 10 µM (by protocol); 65,000 tested, 2.2% active; E. coli BW25113 tolC mutant growth, OD615;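 active = growth inhibition at or above a cutoff equal to the mean over every tested compound plus 3 SD, cut at about 60% in these data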;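 note: growth measured after 20 h incubation at 37 °C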
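Signal: optical density read at 615 nm; Assay system: E. coli ΔtolC::kan strain BW25113; Times: 20 h incubation with compound, 37 °C; Dosing: 10 µM final, single dose.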
WNV NS2B-NS3 inh: blocks West Nile virus NS2B-NS3 protease activity; 65,000 tested, 0.18% active; z-score (no concentration beside the values); WNV NS2B-NS3 protease, fluorogenic substrate Ex360/Em465; stronger effect = lower value; P06935; in the data active = z-score below about -3
Target sequence (P06935 1371-1501 limits assumed): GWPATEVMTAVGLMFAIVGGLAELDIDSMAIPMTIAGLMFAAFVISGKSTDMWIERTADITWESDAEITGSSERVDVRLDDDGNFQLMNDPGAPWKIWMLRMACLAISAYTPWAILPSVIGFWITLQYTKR
Target sequence (P06935 1502-1679 limits assumed): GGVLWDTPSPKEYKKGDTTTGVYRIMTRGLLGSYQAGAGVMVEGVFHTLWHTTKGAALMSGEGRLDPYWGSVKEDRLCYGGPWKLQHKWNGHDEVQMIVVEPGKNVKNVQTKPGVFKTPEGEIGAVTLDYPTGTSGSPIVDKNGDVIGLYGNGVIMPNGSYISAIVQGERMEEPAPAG
Ecoli WT expand: blocks growth of wild type E. coli BW25113; 98,000 tested, 0.15% active; OD600 absorbance; AID 710; growth inhibition, % at 100 µM;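 active = growth inhibition above about 50% at one test dose, limit read from the data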;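 note: growth measured after 20 h incubation at 37 °C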
M1 antagonist: M1 muscarinic receptor (rat) antagonism; P08482; CHO-M1 cells, Fluo-4 calcium, ACh EC80 antagonist mode; stronger effect = lower value; B-score at 10 µM; 64,000 tested, 3.4% active; AID 628;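 active = calcium fluorescence response, raw or row-and-column corrected B-score, differing from the plate sample mean either way at a set confidence level, mostly lower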
M1 agonist: activates the M1 muscarinic receptor; CHO-M1 cells, Fluo-4 calcium fluorescence, agonist mode; stronger effect = higher value; B-score at 10 µM; 64,000 tested, 3% active;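 active = fluorescence rise, raw or as B-score row- and column-corrected plate score, outside the 99.7% band of its plate's samples, either direction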
M1 antag conf: M1 muscarinic receptor (rat) antagonism, confirmed; shares compounds with M1 antagonist; CHO-M1 cells, Fluo-4 calcium, ACh EC80 antagonism; stronger effect = lower value; calcium response (max-min fluorescence) at 10 µM; 1,700 tested, 43% active; AID 677;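 active = calcium response below the same-plate mean of wells given acetylcholine alone at its 80%-effect dose, minus 3 SD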;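 note: raw fluorescence intensity difference in arbitrary instrument units and not normalized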
mGluR4 antag: acts on human mGluR4 in M1 antagonist selectivity test; CHO-mGluR4 calcium flux, Fluo-4 fluorescence, glutamate EC80; stronger effect = lower value; shares compounds with M1 antagonist; 1,700 tested, 0.9% active; fluorescence response (max-min) at 10 µM;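 active = fluorescence response below the plate's average for near-maximal glutamate wells, less 3 SD of those wells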;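 note: raw unnormalized fluorescence span taken in the window right after glutamate addition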
* = called active by the depositor.

What do the screens show for `CCOc1cc(NC(=O)c2ccccc2C)c(OCC)cc1NC(=O)C1=Cc2ccccc2OC1`?
Ecoli WT expand: -12

What do the screens show for `COc1ccccc1N1CCN(CCCC(=O)c2ccc(F)cc2)CC1`?
AP complement: 16; Ecoli tolC: -3; WNV NS2B-NS3 inh: -1.1; Ecoli WT expand: 6; M1 antagonist: -2*; M1 agonist: -1.1; M1 antag conf: 266*; mGluR4 antag: 207

What do the screens show for `O=C(N/N=C/c1cccc(Oc2ccccc2)c1)c1ccccc1Br`?
Ecoli WT expand: -8

What do the screens show for `CCCCC(=O)NCCNC(=O)c1cc(OCC(F)(F)F)ccc1OCC(F)(F)F`?
Ecoli WT expand: 2

Results for CN(C)S(=O)(=O)c1cccc(-c2nnc(SCc3ccc4c(c3)OCCO4)o2)c1 ?
AP complement: 20; Ecoli tolC: 5; WNV NS2B-NS3 inh: -0.88; Ecoli WT expand: -10; M1 antagonist: -12*; M1 agonist: -0.92; M1 antag conf: 501; mGluR4 antag: 199

What do the screens show for `CCOc1ccc2c(c1)c1nnc(SCC(=O)N3CCCCC3C)nc1n2C` (stereo not given)?
AP complement: 21; Ecoli tolC: 21; WNV NS2B-NS3 inh: 0.73; Ecoli WT expand: 4; M1 antagonist: -3.2*; M1 agonist: -0.33; M1 antag conf: 435; mGluR4 antag: 213

How did CCc1ccc2nc(NC3=NCN(CCOC)CN3)nc(C)c2c1 do in these assays?
AP complement: 22; Ecoli tolC: -5; WNV NS2B-NS3 inh: -0.67; M1 antagonist: 0.035; M1 agonist: -0.25

Results for COc1cccc(OCC(O)CN2CCOCC2)c1 (stereo not given) ?
AP complement: 7; Ecoli tolC: 4; WNV NS2B-NS3 inh: 0.05; Ecoli WT expand: -1; M1 antagonist: 1.4; M1 agonist: -0.73

How did COc1ccc(CNC(=O)CSc2nnnn2-c2ccccc2)cc1 do in these assays?
AP complement: 21; Ecoli tolC: 2; WNV NS2B-NS3 inh: 1.5; Ecoli WT expand: 6; M1 antagonist: -4.8*; M1 agonist: 0.15; M1 antag conf: 655; mGluR4 antag: 249

What do the screens show for `O=C(NCCCN1CCN(c2cccc(Cl)c2)CC1)C1CCC(=O)N1Cc1ccccc1Cl` (stereo not given)?
AP complement: 14; Ecoli tolC: 7; WNV NS2B-NS3 inh: -1.1; Ecoli WT expand: 12; M1 antagonist: -2*; M1 agonist: -0.79; M1 antag conf: 532; mGluR4 antag: 244

How did O=C(CSc1nc2ccccc2c(=O)n1CCCO)NCc1ccccc1 do in these assays?
AP complement: 12; Ecoli tolC: -7; WNV NS2B-NS3 inh: 0.52; Ecoli WT expand: 1; M1 antagonist: -0.19; M1 agonist: 0.064

What do the screens show for `CC1(C)CC2CC(C)(CN2C(=O)c2cccs2)C1` (stereo not given)?
AP complement: 9; Ecoli tolC: 10; WNV NS2B-NS3 inh: -1.6; Ecoli WT expand: 0

What do the screens show for `Cn1c(Cc2ccccc2)nnc1SCC(=O)c1ccc(Br)s1`?
AP complement: -4; Ecoli tolC: -2; WNV NS2B-NS3 inh: 0.81; Ecoli WT expand: 1; M1 antagonist: -1.7*; M1 agonist: -0.017; M1 antag conf: 461*; mGluR4 antag: 257

Results for OC(C#CCN1CCCC1)c1ccccc1 (stereo not given) ?
AP complement: 13; Ecoli tolC: 4; WNV NS2B-NS3 inh: 1.3; Ecoli WT expand: 3; M1 antagonist: -3*; M1 agonist: 0.051; M1 antag conf: 462; mGluR4 antag: 199

How did CC(C)OCCCNC(=O)c1cc2c(s1)CS(=O)(=O)C2 do in these assays?
AP complement: 1; Ecoli tolC: -13; WNV NS2B-NS3 inh: -0.49; Ecoli WT expand: 3; M1 antagonist: -4.6*; M1 agonist: -0.0011; M1 antag conf: 625; mGluR4 antag: 239

How did Cc1cc(C(=O)NCCCn2ccnc2)sc1-c1ccccc1 do in these assays?
AP complement: 2; Ecoli tolC: 19; WNV NS2B-NS3 inh: -0.19; Ecoli WT expand: 24; M1 antagonist: -3.3*; M1 agonist: -1.3; M1 antag conf: 616; mGluR4 antag: 211

What do the screens show for `C=CCn1c(SCC(=O)Nc2c(C)n(C)n(-c3ccccc3)c2=O)nc2sc(C)c(-c3ccccc3)c2c1=O`?
Ecoli WT expand: -11

What do the screens show for `O=C(Cc1coc2ccc3ccccc3c12)N1CCN(c2ncccn2)CC1`?
AP complement: 15; Ecoli tolC: 7; WNV NS2B-NS3 inh: -0.76; Ecoli WT expand: 0; M1 antagonist: -3.3*; M1 agonist: -0.76; M1 antag conf: 589; mGluR4 antag: 240

How did CC(C)(C)c1ccccc1OCC(=O)Nc1ncn[nH]1 do in these assays?
AP complement: 16; Ecoli tolC: -16; WNV NS2B-NS3 inh: -0.82; Ecoli WT expand: -8; M1 antagonist: 1.4; M1 agonist: -1.3

How did CCN1C(=O)/C(=C\N2CCCCCC2)SC1=S do in these assays?
AP complement: 7; Ecoli tolC: 1; WNV NS2B-NS3 inh: 0.84; Ecoli WT expand: 7; M1 antagonist: -8.7*; M1 agonist: -2.1; M1 antag conf: 16*; mGluR4 antag: 220

Results for COCCCNC(=O)Nc1ccc(Br)cc1Cl ?
AP complement: -2; Ecoli tolC: -6; WNV NS2B-NS3 inh: 0.35; Ecoli WT expand: 5; M1 antagonist: 0.68; M1 agonist: 1.4

How did O=C1CSC(c2ccccc2F)N1CCN1CCCCC1 (stereo not given) do in these assays?
AP complement: 10; Ecoli tolC: -15; WNV NS2B-NS3 inh: 1.3; Ecoli WT expand: -4; M1 antagonist: -2.8*; M1 agonist: -0.034; M1 antag conf: 481*; mGluR4 antag: 230

Results for Cn1c(/C(C#N)=C/C2CC=CCC2)nc2ccccc21 (stereo not given) ?
Ecoli tolC: 3; WNV NS2B-NS3 inh: -0.01; Ecoli WT expand: -2; M1 antagonist: -0.13; M1 agonist: 0.57

How did O=C(NCCCCCCNC(=O)OC1CCS(=O)(=O)C1)OC1CCS(=O)(=O)C1 (stereo not given) do in these assays?
Ecoli WT expand: 0
